Experimental findings from PubChem BioAssay AID1556 (The Scripps Research Institute Molecular Screening Center, 2009) are described below.

Out of some 290,000 compounds screened, about 1,300 (0.45%) were called active. The sample as a whole holds a higher share of actives than the screen did. Unmarked numbers belong to inactive results.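 Rule for the calls: active = inhibition above the mean plus 3 SD of all compounds in the same screening run (cut at about 4.5% in these data); inactive = the rest.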

The assay concerns metallo-beta-lactamase IMP-1 (Pseudomonas aeruginosa). The assay can be described thus: inhibition of IMP-1 nitrocefin hydrolysis – biochemical, epi-absorbance readout, Pseudomonas aeruginosa enzyme, primary screen (AID 1556).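 Note: 0% = IMP-1 with DMSO and 100% = DMSO wells lacking enzyme.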 The note with it: purified IMP-1, nitrocefin hydrolysis, epi-absorbance fluorescence; at 5.6 µM; active compounds read high. In short, it runs like this: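 Assay system: purified recombinant IMP-1 beta-lactamase. Input: IMP-1 0.2 nM before substrate addition. Buffer or medium: Zinc- and detergent-supplemented HEPES buffer, pH 7.1. Schedule: 25 °C, 15 min preincubation, 25 min reaction. Signal: Epi-absorbance fluorescence, 480 nm excitation, 530 nm emission. Evaluation: percent inhibition from optical density relative to buffer-blank wells.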
For the compound `CCc1ccc(NC(=O)Cn2nnc(C(=O)NCc3ccc4c(c3)OCO4)c2N)cc1`, the inhibition is 0.66%.

Consider `CCCc1cc(=O)oc2c(C)c(OCC(=O)N3CCC(C(=O)O)CC3)ccc12`, for which the inhibition is -2.1%.

For the compound `O=S(=O)(Cc1cc(Cl)nc(-c2cccnc2)n1)c1ccccc1`, the inhibition is 0.12%.

Take `COc1ccc(Cl)cc1NC(=O)CCS(=O)(=O)c1ccc(Br)cc1`: the inhibition was 9.04% (active).

With `COc1ccc(-n2c(=O)[nH]c3cc(C(=O)NCCc4ccc(OC)c(OC)c4)ccc3c2=O)c(OC)c1`, the inhibition was -0.95%.

Take `COc1ccc(CCNC(=O)c2cnc(Cl)c(Cl)c2)cc1`: the inhibition was -2.17%.

`O=[N+]([O-])c1ccc(N2CCN(c3ccc(F)cc3)CC2)cn1`: the inhibition was -0.39%.

For `CCOCCCNC(=S)Nc1ccc2nc(N3CCN(CC)CC3)cc(C)c2c1`, the inhibition is -2%.

As for `COc1ccc(Cl)cc1NC(=O)CCS(=O)(=O)c1cc2c(cc1C)NC(=O)CO2`, the inhibition is -3.94%.

Take `Cc1ccc(C(=O)NCC(=O)NCc2cc(=O)n(C)c(=O)n2C)cc1`: the inhibition is -0.88%.

For the compound `O=C(Nc1ccccc1-c1nnn(CC(=O)N2CCCc3ccccc32)n1)c1cccc(Cl)c1`, the inhibition is -0.16%.

Turning to `COc1ccc(C(O)(C2CCCCC2)C(CN2CCCC2)c2ccccc2)cc1` (configuration not stated), the inhibition is -0.93%.

Consider `CC(=O)c1ccc(-c2ccc(Cn3c(C)nc4cc(N)c(C)nc43)cc2)cc1`, for which the inhibition is -0.56%.

`CCOC(CNC(=O)C1CCN(S(=O)(=O)c2ccc3nc4c(c(C(=O)O)c3c2)CC(C)CC4)CC1)OCC` (configuration not stated): the inhibition was -0.25%.

Consider `CN(CC1CCCO1)S(=O)(=O)c1ccc(C(=O)Nc2ccc(F)cc2)cc1` (configuration not stated), for which the inhibition is -2.19%.

For `COCCOC(=O)C1=C(C)NC(=O)NC1c1ccc(Cl)cc1` (configuration not stated), the inhibition is -2.42%.

With `CCOC(=O)c1c(C)[nH]c(C(=O)NCCN2CCOCC2)c1C`, the inhibition was -0.4%.

Turning to `Cc1ccc2occ(/C=N/NC(=O)c3ccccc3C)c(=O)c2c1`, the inhibition is 4.69% (active).

As to `C/C(=N\Nc1ccc(S(N)(=O)=O)cc1[N+](=O)[O-])c1cccs1`, the inhibition was 21.1% (active).

As to `O=C(NN1C(=O)C2C3C=CC(O3)C2C1=O)c1ccccc1` (configuration not stated), the inhibition is -2.31%.

`CC(=O)N1c2ccc(S(=O)(=O)N3CCC(C(=O)NCc4ccc(F)cc4)CC3)cc2CC1C` (configuration not stated): the inhibition was -3.57%.

Consider `NS(=O)(=O)c1ccc(NC(=O)COC(=O)c2c3c(nc4ccccc24)/C(=C\c2ccc4c(c2)OCO4)CCC3)cc1`, for which the inhibition is 28% (active).

On to `COc1ccc(NC(=O)CCN2C(=O)/C(=C/c3ccc4c(c3)OCO4)SC2=S)cc1`, for which the inhibition is -3.16%.

As for `COc1cccc(NC(=O)Cn2c3ccc(F)cc3c3nc4n(c(=O)c32)CCS4)c1`, the inhibition is 7.15% (active).

Consider `COc1ccc(S(=O)(=O)N2CCOC2CNC(=O)C(=O)NCc2ccncc2)cc1C` (configuration not stated), for which the inhibition was -3.35%.

`O=C(Nc1ccc([N+](=O)[O-])cc1)C1CC12CCC2` (configuration not stated): the inhibition is -0.64%.

As for `COc1ccc2cc(-c3[nH]ncc3CNCCn3nc(C)cc3C)ccc2c1`, the inhibition is -2.54%.

On to `O=C(NC1CCCC1)C(c1ccco1)N(C(=O)c1ccco1)c1ccc(F)cc1` (configuration not stated), for which the inhibition was -2.48%.

Turning to `CCC(=C/c1sc2ccc3ccccc3c2[n+]1C)/C=C1\Sc2ccc3ccccc3c2N1C`, the inhibition is 17.3% (active).

Regarding `CCCN(CCC)c1nc2c(C)cccn2c(=O)c1/C=C1/SC(=S)N(Cc2ccco2)C1=O`, the inhibition is 7.59% (active).

With `CCOC(=O)c1cc2cc3ccccc3cc2oc1=O`, the inhibition is 0.55%.

`Cc1cc2nc3c(=O)n(Cc4ccccc4)c(=O)[nH]c3nc2cc1N`: the inhibition is 9.26% (active).

In the case of `COc1ccccc1C(=O)NN1C(=O)C2C3C=CC(O3)C2C1=O` (configuration not stated), the inhibition was -3.22%.

As for `CCOC(=O)CCCNC(=O)COC(=O)/C=C/c1ccc2c(c1)OCO2`, the inhibition was -0.37%.

With `Cc1cc(C(=O)N/N=C/c2ccc(O)c([N+](=O)[O-])c2)c(C)n1-c1ccc(F)cc1`, the inhibition was -0.78%.

Regarding `CC(=O)Nc1ccccc1Sc1ccc2c3c(cccc13)C(=O)N(c1ccc(C)cc1)C2=O`, the inhibition is -1.41%.

For `Cc1ccc(Cn2cc(C(=O)NN)c(=O)c3ccc(F)cc32)cc1`, the inhibition was -2.47%.

For `Cc1cccc(C)c1NC(=O)N1CC=C(n2c(=O)[nH]c3ccccc32)CC1`, the inhibition was -4.93%.

`O=C(/C=C/c1ccco1)Nc1cccc(-c2nc3ccccc3[nH]2)c1`: the inhibition is -2.53%.

Regarding `Cc1c(CN2CCC(n3nccc3NC(=O)CCc3ccccc3)CC2)cnn1C`, the inhibition was 40.5% (active).

As for `Cc1nn(-c2cc(Cl)ccc2N)c(=O)c2ccccc12`, the inhibition is -2.53%.

In the case of `Cc1ccc(CNC(=O)C(=O)c2cn(CC(=O)N3CCOCC3)c3ccccc23)cc1`, the inhibition is -2.82%.

Consider `Cc1ccccc1Nc1nnc(SCC(=O)c2cc3ccccc3o2)s1`, for which the inhibition is 7.2% (active).

`COc1ccc(C(=O)O/N=C(\N)c2ccccn2)cc1[N+](=O)[O-]`: the inhibition is -0.21%.

For the compound `COC(=O)c1nc(NC(=O)c2ccc(F)cc2)n[nH]1`, the inhibition is -1.83%.

On to `CSCCC(NC(=O)c1ccc(Cl)cc1Cl)C(=O)NNC(=O)c1csc(N2CCOCC2)n1` (configuration not stated), for which the inhibition is -2.46%.

`COc1ccccc1N1CCN(S(=O)(=O)CCNC(=O)c2ccc(OC(C)C)cc2)CC1`: the inhibition was -1.73%.

Consider `COc1ccc(/C=N/Nc2ccccc2C(=O)O)cc1`, for which the inhibition was -1.08%.

On to `CCSc1nnc(SCC(=O)NNC(=O)c2ccccc2F)s1`, for which the inhibition was -3.43%.

In the case of `CCCCCCC(O)(CCN1CCCCC1)c1ccccc1` (configuration not stated), the inhibition is -1.94%.

Turning to `Cc1cc2occ(CC(=O)NNC(=O)c3ccccc3F)c2cc1C`, the inhibition was 7.82% (active).

Regarding `Cc1ccc(-n2ncc3c2CC(C)(C)CC3NC(=O)CCc2cnn(C)c2)cc1` (configuration not stated), the inhibition was -2.72%.

As for `N#Cc1ccccc1CN1C(=O)S/C(=C/c2cccn2-c2cccc(C(=O)O)c2)C1=O`, the inhibition was 20.9% (active).

Regarding `CCCCCCC(=O)Nc1nc(C)c(-c2csc(Nc3cccc(OC)c3)n2)s1`, the inhibition is 9.14% (active).

For `Cc1cccn2c(=O)c(/C=C3\SC(=S)N(CC(C)C)C3=O)c(NCCCOC(C)C)nc12`, the inhibition is -1.23%.

Consider `CSc1ccc(S(=O)(=O)N2CCC(C(=O)NCc3ccncc3)CC2)cc1`, for which the inhibition is -1.8%.

With `Cc1c(CCC(=O)O)c(=O)oc2cc(OCc3ccc(Br)cc3)ccc12`, the inhibition was -4.45%.

Take `CS(=O)(=O)c1sc2nc(-c3ccccc3)cc(-c3ccccc3)c2c1N`: the inhibition is 5.43% (active).

On to `Cc1ccc(CN2CCC(n3nccc3NC(=O)CCCc3ccccc3)CC2)o1`, for which the inhibition was -1.11%.

Take `CCCCC(=O)Nc1nc(C)c(-c2csc(Nc3ccc(Cl)cc3)n2)s1`: the inhibition was 0.37%.

Regarding `CCCCC(=O)Nc1ccccc1N1CCN(c2ccc(F)cc2)CC1`, the inhibition is -3.05%.

For the compound `O=[N+]([O-])c1cc(Cl)cc(/C=N/NC(=S)Nc2cc(S(=O)(=O)N3CCOCC3)ccc2Cl)c1O`, the inhibition is -0.24%.

As to `Cc1ccc(S(=O)(=O)N2CCN=C2SCc2c(F)cccc2Cl)cc1`, the inhibition is 0.72%.

For the compound `CC(NC(=O)CCCC1CCCCC1)c1ccc(S(N)(=O)=O)cc1` (configuration not stated), the inhibition is -1.72%.

As to `Cc1nccc(-c2ccc(-n3c(C)ccc3C)cc2)n1`, the inhibition was -1.5%.

With `O=C(Nc1ccccc1)c1ccco1`, the inhibition is -3.16%.

Take `CCC1=C/C(=C\c2ccc3c(c2)OCO3)C(=O)S1`: the inhibition is 6.67% (active).

Regarding `CCc1ccccc1N(CC(=O)NCC1CCCO1)C(=O)CCC(=O)Nc1nccs1` (configuration not stated), the inhibition is -4.39%.

Turning to `O=C(O)c1ccc2c3c(cccc13)C(=O)N(OS(=O)(=O)c1ccccc1)C2=O`, the inhibition was -1.83%.

Consider `Cc1ccccc1C(=O)NC(=S)Nc1ccc(N2CCN(C(=O)c3ccccc3)CC2)cc1`, for which the inhibition was -0.21%.

As to `COc1ccc(Br)cc1/C=N/n1c(C)nnc1C`, the inhibition is -3.22%.

On to `O=C(NCc1cccc(Cl)c1)C1CCN(c2nnc(N3CCCC3=O)s2)CC1`, for which the inhibition is -2.2%.

With `COc1cc(NC(=O)c2ccc3c(c2)OCO3)ccc1NC(=O)c1cccs1`, the inhibition is -2.83%.

Take `O=C(Nc1cccc(F)c1)[C@@H]1CCCN1`: the inhibition was -1.96%.

In the case of `COc1ccc(C2c3[nH]c4ccccc4c3C[C@H]3C(=O)N(CC(C)C)CC(=O)N23)c(OC)c1` (some centres not stated), the inhibition was -2.7%.

With `O=C(NCc1cccs1)c1ccc(CS(=O)Cc2ccccc2Cl)o1` (configuration not stated), the inhibition is -3%.

Regarding `CCOc1cc(NC(=O)Nc2ccccc2)c(OCC)cc1NC(=O)CC`, the inhibition is 1.47%.

Regarding `COc1cccc(NC(=O)Cn2c3ccccc3c3nc4n(c(=O)c32)CCS4)c1`, the inhibition is -2.36%.

For the compound `Cc1cccc2cc(CN(Cc3nnnn3Cc3ccccc3)C3CCCC3)c(=O)[nH]c12`, the inhibition is -0.68%.

Take `O=C1CC(Cc2ccccc2)C(=O)N1c1ccc(Cl)cn1` (configuration not stated): the inhibition is -3.13%.

As for `O=C(O)CN1C(=O)CC(Cc2ccccc2)C1=O` (configuration not stated), the inhibition is 4.79% (active).

On to `COc1cccc(CNS(=O)(=O)c2ccc3c(c2)N(C(C)=O)CCS3)c1`, for which the inhibition was 0.57%.

As to `Nc1c(C(=O)c2cccs2)sc2nsc(SCCN3CCCCC3)c12`, the inhibition was 6.4% (active).

With `Cc1occc1C(=O)NC1CCCN(Cc2ccc(CC(C)C)cc2)C1` (configuration not stated), the inhibition was -3.33%.

With `COc1ccc(NC(=O)CCC(=O)Nc2nnc(C3CCCCC3)s2)cc1`, the inhibition is -2.6%.

Take `Cc1cc(C)nc(N2C(=O)CC(Cc3ccccc3)C2=O)n1` (configuration not stated): the inhibition is -2.26%.

On to `CCNS(=O)(=O)c1ccc(NC(=O)Nc2cccc(OC)c2)cc1`, for which the inhibition was -2.27%.

`CCn1c(SCC(=O)Nc2ccc(C)cc2)nc2nc3c(cc2c1=O)CCCC3`: the inhibition was -2.99%.

As to `CCCOc1ccc(-c2c(C(=O)N/N=C/c3ccco3)nnn2-c2nonc2N)cc1`, the inhibition was -3.51%.

With `Cc1cccc(NC(=O)Cn2c(=O)n(Cc3ccccc3)c(=O)c3c(C)c(C)sc32)c1`, the inhibition was -3.05%.

For the compound `Cc1ccnc(NC(=O)CCNS(=O)(=O)c2ccc(C)c(C)c2)c1`, the inhibition is -3.48%.

Turning to `CCn1cc(CN2CCC(n3nccc3NC(=O)CCCc3ccccc3)CC2)c(C)n1`, the inhibition was -2.27%.
